# High-throughput results: PubChem BioAssay, Sanford-Burnham Center for Chemical Genomics
# SKN-1 block: C. elegans SKN-1 inhibition; C. elegans VP596 Pgst-4::GFP/RFP ratio, acrylamide-induced, 24 h; hit rate 0.49% among 360,000; inhibition, % at 21.8 µM;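 active = interference check ratio from 0.5 to 1.5 plus GFP to RFP signal ratio inhibition reaching or exceeding a fixed threshold, cut at about 30% in these data, passing the limit was not always enough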
# iPSC survival up: enhancers of human iPSC single-cell survival | AID 602274 | hit rate 0.044% among 360,000 | survival enhancement, % at 20 µM | hiPSC single-cell survival, ATPlite luminescence; 100% = ROCK inhibitor wells, 0% = DMSO; in the data active = survival enhancement above about 18%;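 also: cells exposed to compounds for 16 hours before the ATP read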
# MT1-MMP act inh: MT1-MMP (human) activation inhibition | P50281 | HT1080 RFP-PRO-GFP cells, GFP/RFP ratio fluorescence, overnight; percent of plate control window, DMSO zero | GFP/RFP ratio change, % at 20 µM | hit rate 0.061% among 360,000 | AID 651647;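 active = GFP/RFP ratio change of at least 30% with cell ATP level not reduced by more than half and red fluorescence within 50% of control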
#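 system = RFP-PRO-GFP reporter HT1080 cells | dosing = 20 µM single dose, 1% DMSO | timing = overnight cell settling, then overnight compound exposure, 37 °C, 5% CO2 | read-out basis = GFP/RFP fluorescence ratio | controls = DMSO and RFP-L50D-GFP cell wells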
# CendR NRP1 mod: modulators of CendR peptide binding to human neuropilin-1; inhibition, % at 25 µM; O14786; FAM-RPARPAR peptide binding to NRP-1, fluorescence polarization; hit rate 0.85% among 360,000;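 active = inhibition or corrected inhibition above about 18%, plus a signal ratio from 0.5 to 1.5, limit read from the data, passing the limit was not always enough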
# Target sequence (O14786 whole entry, looked up): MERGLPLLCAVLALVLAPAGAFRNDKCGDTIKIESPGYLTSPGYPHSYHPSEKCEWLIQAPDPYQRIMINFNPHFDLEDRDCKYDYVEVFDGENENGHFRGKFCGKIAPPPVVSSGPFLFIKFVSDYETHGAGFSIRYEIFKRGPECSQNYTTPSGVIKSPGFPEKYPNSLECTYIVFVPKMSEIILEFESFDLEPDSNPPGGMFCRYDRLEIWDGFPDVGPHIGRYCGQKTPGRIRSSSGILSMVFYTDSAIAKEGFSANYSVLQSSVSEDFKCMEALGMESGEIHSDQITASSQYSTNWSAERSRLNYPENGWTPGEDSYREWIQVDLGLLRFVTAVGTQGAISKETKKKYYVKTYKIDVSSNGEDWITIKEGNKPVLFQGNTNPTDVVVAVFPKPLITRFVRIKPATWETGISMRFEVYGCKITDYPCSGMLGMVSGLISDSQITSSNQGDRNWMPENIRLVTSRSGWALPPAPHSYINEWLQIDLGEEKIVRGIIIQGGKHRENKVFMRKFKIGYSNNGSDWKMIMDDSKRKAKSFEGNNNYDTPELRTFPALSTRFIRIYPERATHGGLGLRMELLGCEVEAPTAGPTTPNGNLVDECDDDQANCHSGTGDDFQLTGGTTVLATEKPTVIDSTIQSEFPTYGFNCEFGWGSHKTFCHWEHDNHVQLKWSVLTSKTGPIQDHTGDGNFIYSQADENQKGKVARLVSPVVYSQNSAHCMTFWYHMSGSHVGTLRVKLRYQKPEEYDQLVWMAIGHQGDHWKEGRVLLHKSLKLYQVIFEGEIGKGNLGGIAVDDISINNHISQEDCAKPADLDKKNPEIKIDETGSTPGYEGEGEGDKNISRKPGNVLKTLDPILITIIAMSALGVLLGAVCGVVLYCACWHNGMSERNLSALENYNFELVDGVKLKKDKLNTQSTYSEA
# Numbers without * were called inactive; . = no result shown; ! = a repeat was not active. This is a sample that favours compounds with a hit; in the whole collection about 1.4% have one here.
SMILES,SKN-1 block,iPSC survival up,MT1-MMP act inh,CendR NRP1 mod
COC(=O)c1ccc(OCCN2C3=NCCN3c3ccccc32)cc1,2,-2,1,-16
CCOC(=O)C1=CC[C@@H](c2ccccc2)N(S(=O)(=O)c2ccc(C)cc2)[C@H]1c1ccccc1C,7,5,-8,17
O=S(=O)(c1ccccc1)c1nc(-c2ccc(F)cc2)oc1N1CCOCC1,-6,0,-4,22*
CCCOC(=O)Nc1cc(OC)c(Cl)cc1OC,17,1,-3,17*
CC1(OC(=O)CCc2ccccc2)C(=O)C=C2C=C(c3ccc(C#N)cc3)N(C(CO)CO)C=C2C1=O (stereo not drawn),8,0,-2,21
COC(=O)C1N[C@@H]([C@@H](NC(=O)COc2ccccc2)C(=O)Nc2ccc(OC)cc2)SC1(C)C (stereo partly drawn),9,0,-1,18
CCOC(=O)C1C(=O)C=C(c2ccccc2)CC1c1ccccc1 (stereo not drawn),0,0,-2,14
O=C1CC(N2CCN(C/C=C/c3ccccc3)CC2)C(=O)N1Cc1ccc(N2CCCC2=O)cc1 (stereo not drawn),2,-3,8,10
O=C(O)c1cc(C(=O)C2CC2)c[nH]1,-5,23*,2,-8
CCOc1ccccc1CN1CCNC(=O)C1CC(=O)NCCC1=CCCCC1 (stereo not drawn),17,0,1,45*
COc1cc(C(=O)NCC(=O)OCc2cc(=O)oc3c(C)c(C)ccc23)cc(OC)c1OC,-10,-1,0,8
O=C1NC[C@H](Cc2ccccc2)N(C[C@@H]2CCCN2C[C@H](Cc2ccc(O)cc2)N2C[C@H](Cc3ccccc3)N(CC3CCCCCC3)C(=O)C2=O)C1=O,37*,1,-2,-30
Cn1c(SCc2ccccn2)nnc1-c1cnccn1,7,3,-1,17
COc1cc2c(-c3ccccc3O)nc3c(c(C)nn3-c3ccccc3)c2cc1OC,5,4,4,33*
CC1(C(=O)Nc2ccc3c(c2)OCCO3)CSCC(=O)N1CCCN1CCOCC1 (stereo not drawn),-2,.,0,13
O=Cc1c(Cl)[nH]c(=O)n1-c1ccccc1,-3,2,3,4
COc1ccc(C2Nc3ccccc3C(=O)N2c2ccc(C)cc2)cc1Cn1cc([N+](=O)[O-])cn1 (stereo not drawn),-8,-4,1,-3
CC1CCCCC1NC(=O)c1ccc(S(=O)(=O)N2CCN(C)CC2)cc1 (stereo not drawn),15,0,-3,0
COc1ccc(NC(=S)N2CCCN(Cc3cccc(Cl)c3)C2)cc1,-2,-1,3,-12
Cc1ccc(C(=O)N(C)CC(=O)Nc2ccc(N3CCOCC3)cc2)s1,35*,0,-1,-3
COCCCNS(=O)(=O)c1ccc2c3c(cccc13)C(=O)S2,12,1,10,29*
CCN(CC)CC#CC(O)(c1ccccc1)c1ccccc1,6,0,1,-15
Cc1cccc(NC2=NCC(=O)N2Cc2ccccc2)c1,-22,-3,-13,6
O=C(CC1C(=O)NCCN1Cc1cccc(Oc2ccccc2)c1)NCCCn1cccn1 (stereo not drawn),7,-1,-3,23*
O=[N+]([O-])c1ccc(CN2CCN(c3ccccc3Cl)CC2)o1,1,-1,-1,-3
SMILES,SKN-1 block,iPSC survival up,MT1-MMP act inh,CendR NRP1 mod
C[C@@]12C(=O)N(Cc3ccc(-c4ccccc4)cc3)CC(=O)N1[C@H](/C=C/c1ccccc1)[C@@H]1C(=O)N(c3ccccc3)C(=O)[C@@H]12,39*,7,6,-4
Cc1ccc(C)c(S(=O)(=O)/N=C2\C=C(NS(=O)(=O)c3ccccc3)C(=O)c3ccccc32)c1,39*,0,23,20
COC(=O)C1CC(O)CN1S(=O)(=O)c1ccc2ccccc2c1 (stereo not drawn),-9,2,2,-8
Cn1c(Cc2ccccc2)nnc1SCC(=O)Nc1ccc2c(c1)OCO2,46*,-1,2,9
O=C(CSc1nc2ccc(Cl)cc2[nH]1)NCCc1ccccc1,8,1,1,28*
CCN(CC)c1ccc(N=Nc2nn(C)c(C)c2[N+](=O)[O-])cc1,22,-2,44,-4
C[C@H](CO)N1C[C@H](C)[C@@H](CN(C)Cc2ccc(C(=O)O)cc2)Oc2c(NC(=O)Cc3ccccc3)cccc2C1=O,15,-3,-1,30*
COc1ccc(-n2nc(C(=O)NCC(=O)NCC3COc4ccccc4O3)c3ccccc3c2=O)cc1 (stereo not drawn),0,1,-9,10
O=C(O)C1CCCC2CN3CCc4c([nH]c5ccccc45)C3C(O)C21 (stereo not drawn),37*,0,-16,14
Cc1ccc(C(=O)OCCn2cc(C#N)c(=O)[nH]c2=O)cc1,-9,-1,-1,27*
CN(NC1OC(=O)c2ccccc21)c1ncc(C(F)(F)F)cc1Cl (stereo not drawn),-1,-1,-2,6
O=S(=O)(c1cccc2cnccc12)N1CCNCC1,2,27*,-14,-5
O=C(Cc1ccc(F)cc1)N1CCN=C1SCc1ccc([N+](=O)[O-])cc1,-2,-1,7,22*
COc1ccc(C2C(C(=O)OC(C)C)=C(C)N=c3s/c(=C\c4cccs4)c(=O)n32)cc1 (stereo not drawn),43*,-2,-2,-10
Cc1nnc(SCCOc2ccccc2)s1,14,0,1,51*
COC(=O)c1ccc(C2/C(=C(\O)c3cccc(OC)c3)C(=O)C(=O)N2CCCN(C)C)cc1 (stereo not drawn),3,-1,1,-10
O=C(CSc1ccc(Cl)cc1)N1CCN(c2ncc(C(F)(F)F)cc2Cl)CC1,56*,9,5,7
Cc1ccc(C(=O)Sc2cccccc2=O)cc1,-16,2,14,0
COc1ccc(C(=O)Cn2c(C(C)=O)nc3ccccc32)cc1,5,3,9,-7
CCC(C)NC(=O)CSc1nc(-c2cccs2)cc(C(F)(F)F)n1 (stereo not drawn),15,0,1,-3
OCCN1CCN(c2nc(NCc3ccco3)c3ccccc3n2)CC1,-8,1,-5,2
C=CCN(CC=C)S(=O)(=O)c1ccc2nc(NC(=O)C(C)C)sc2c1,20,4,-1,-9
Cc1[nH]nc(N=CC2=C(O)CC(C)(C)CC2=O)c1-c1ccccc1,5,-2,11,19*!
Clc1ccc(C#Cc2cccnc2)cc1,75*,0,-1,5
O=C(Nc1ccc(F)cc1)OCCN1CCN(Cc2ccccc2)CCC1=O,-2,-1,3,-16
Cc1cccc(C(=O)O/N=C(\N)c2ccccn2)c1,37*,-1,-1,-14
CCOC(=O)c1ccc2c(c1)nc(SCC(=O)c1cc3ccccc3o1)n2CC,52*,0,-40,-2
O=C(CSc1nncs1)NNC(=O)c1ccccc1Br,4,-3,0,20*
COc1ccc(-c2coc3cc(OC(C)=O)c(OC)cc3c2=O)cc1,13,0,8,25*
c1ccc(CSc2ccc(-c3ccco3)nn2)cc1,36*,-4,0,-11
